Test results taken from ChEMBL document CHEMBL4689842, “EUbOPEN Chemogenomics Library wave 1” (2021).

Tested on: U2OS
Test: Multiplex assay against U2OS
Assay type: toxicity, cell-based
Conditions: human
Procedure, shortened: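 Cells were classed with CellPathfinder machine-learning gating, first as Hoechst high-intensity objects or normal cells, then (normal cells) as healthy, pyknosed or fragmented nuclei, and finally (pyknosed cells) as mitotic or apoptotic. Staining of live cells at seeding used Hoechst33342, BioTracker Green Microtubule Cytoskeleton Dye, MitoTracker Red and Annexin V Alexa Fluor 680, with imaging on a CQ1 microscope at 37°C and 5% CO2 after compound addition. Tubulin, mitochondrial-mass and membrane-permeability phenotypes are per cents of healthy-nucleus cells.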

[1] = 12 h, 1 µM, compound concentration 1 uM, replicate 1
[2] = 12 h, 1 µM, compound concentration 1 uM, replicate 2
[3] = 12 h, 10 µM, compound concentration 10 uM, replicate 1
[4] = 12 h, 10 µM, compound concentration 10 uM, replicate 2
[5] = 24 h, 1 µM, compound concentration 1 uM, replicate 1
[6] = 24 h, 1 µM, compound concentration 1 uM, replicate 2
[7] = 24 h, 10 µM, compound concentration 10 uM, replicate 1
[8] = 24 h, 10 µM, compound concentration 10 uM, replicate 2
[9] = 48 h, 1 µM, compound concentration 1 uM, replicate 1
[10] = 48 h, 1 µM, compound concentration 1 uM, replicate 2
[11] = 48 h, 10 µM, compound concentration 10 uM, replicate 1
[12] = 48 h, 10 µM, compound concentration 10 uM, replicate 2

Structure (SMILES): CN(C)C(=O)N[C@H]1CC[C@H](CCN2CCN(c3cccc(Cl)c3Cl)CC2)CC1.Cl [CARIPRAZINE HYDROCHLORIDE]
- Population Apoptotic (%) [1]: 20%
- Population Fragmented Nuclei (%) [1]: 14%
- Population Healthy Nuclei (%) [1]: 79%
- Population Hoechst High Intensity Objects (%) [1]: 8%
- Population Membrane Permeable-Phenotype (%) [1]: 4%
- Population Mitotic Cells (%) [1]: 80%
- Population Normal (%) [1]: 91%
- Population Pyknosed Nuclei (%) [1]: 6%
- Population Tubulin-Different-Phenotype (%) [1]: 14%
- Total Cell Count [1]: 84
- Population Apoptotic (%) [2]: 60%
- Population Fragmented Nuclei (%) [2]: 7%
- Population Healthy Nuclei (%) [2]: 84%
- Population Hoechst High Intensity Objects (%) [2]: 6%
- Population Membrane Permeable-Phenotype (%) [2]: 6%
- Population Mitochondria Different-Phenotype (%) [2]: 29%
- Population Mitotic Cells (%) [2]: 40%
- Population Normal (%) [2]: 93%
- Population Pyknosed Nuclei (%) [2]: 8%
- Population Tubulin-Different-Phenotype (%) [2]: 22%
- Total Cell Count [2]: 61
- Population Apoptotic (%) [3]: 50%
- Population Fragmented Nuclei (%) [3]: 15%
- Population Healthy Nuclei (%) [3]: 59%
- Population Hoechst High Intensity Objects (%) [3]: 8%
- Population Membrane Permeable-Phenotype (%) [3]: 14%
- Population Mitochondria Different-Phenotype (%) [3]: 97%
- Population Mitotic Cells (%) [3]: 50%
- Population Normal (%) [3]: 91%
- Population Tubulin-Different-Phenotype (%) [3]: 100%
- Total Cell Count [3]: 78
- Population Apoptotic (%) [4]: 36%
- Population Fragmented Nuclei (%) [4]: 17%
- Population Healthy Nuclei (%) [4]: 57%
- Population Hoechst High Intensity Objects (%) [4]: 3%
- Population Membrane Permeable-Phenotype (%) [4]: 47%
- Population Mitochondria Different-Phenotype (%) [4]: 95%
- Population Mitotic Cells (%) [4]: 63%
- Population Normal (%) [4]: 96%
- Population Pyknosed Nuclei (%) [4]: 25%
- Population Tubulin-Different-Phenotype (%) [4]: 95%
- Total Cell Count [4]: 79
- Population Apoptotic (%) [5]: 41%
- Population Fragmented Nuclei (%) [5]: 13%
- Population Healthy Nuclei (%) [5]: 73%
- Population Hoechst High Intensity Objects (%) [5]: 9%
- Population Membrane Permeable-Phenotype (%) [5]: 4%
- Population Mitochondria Different-Phenotype (%) [5]: 17%
- Population Mitotic Cells (%) [5]: 58%
- Population Normal (%) [5]: 90%
- Population Pyknosed Nuclei (%) [5]: 13%
- Population Tubulin-Different-Phenotype (%) [5]: 8%
- Total Cell Count [5]: 102
- Population Apoptotic (%) [6]: 66%
- Population Fragmented Nuclei (%) [6]: 6%
- Population Healthy Nuclei (%) [6]: 84%
- Population Hoechst High Intensity Objects (%) [6]: 4%
- Population Membrane Permeable-Phenotype (%) [6]: 7%
- Population Mitochondria Different-Phenotype (%) [6]: 22%
- Population Mitotic Cells (%) [6]: 33%
- Population Normal (%) [6]: 95%
- Population Pyknosed Nuclei (%) [6]: 9%
- Population Tubulin-Different-Phenotype (%) [6]: 14%
- Total Cell Count [6]: 67
- Population Apoptotic (%) [7]: 57%
- Population Fragmented Nuclei (%) [7]: 13%
- Population Healthy Nuclei (%) [7]: 57%
- Population Hoechst High Intensity Objects (%) [7]: 13%
- Population Membrane Permeable-Phenotype (%) [7]: 28%
- Population Mitochondria Different-Phenotype (%) [7]: 97%
- Population Mitotic Cells (%) [7]: 42%
- Population Normal (%) [7]: 86%
- Population Pyknosed Nuclei (%) [7]: 28%
- Total Cell Count [7]: 84
- Population Apoptotic (%) [8]: 94%
- Population Fragmented Nuclei (%) [8]: 23%
- Population Healthy Nuclei (%) [8]: 55%
- Population Hoechst High Intensity Objects (%) [8]: 3%
- Population Membrane Permeable-Phenotype (%) [8]: 42%
- Population Mitochondria Different-Phenotype (%) [8]: 95%
- Population Mitotic Cells (%) [8]: 5%
- Population Normal (%) [8]: 96%
- Population Pyknosed Nuclei (%) [8]: 20%
- Population Tubulin-Different-Phenotype (%) [8]: 95%
- Total Cell Count [8]: 87
- Population Apoptotic (%) [9]: 27%
- Population Fragmented Nuclei (%) [9]: 9%
- Population Hoechst High Intensity Objects (%) [9]: 6%
- Population Membrane Permeable-Phenotype (%) [9]: 0%
- Population Mitochondria Different-Phenotype (%) [9]: 12%
- Population Mitotic Cells (%) [9]: 72%
- Population Normal (%) [9]: 93%
- Population Pyknosed Nuclei (%) [9]: 8%
- Population Tubulin-Different-Phenotype (%) [9]: 7%
- Total Cell Count [9]: 140
- Population Apoptotic (%) [10]: 50%
- Population Fragmented Nuclei (%) [10]: 6%
- Population Healthy Nuclei (%) [10]: 82%
- Population Hoechst High Intensity Objects (%) [10]: 2%
- Population Membrane Permeable-Phenotype (%) [10]: 9%
- Population Mitochondria Different-Phenotype (%) [10]: 15%
- Population Mitotic Cells (%) [10]: 50%
- Population Normal (%) [10]: 97%
- Population Pyknosed Nuclei (%) [10]: 10%
- Population Tubulin-Different-Phenotype (%) [10]: 13%
- Total Cell Count [10]: 94
- Population Apoptotic (%) [11]: 79%
- Population Fragmented Nuclei (%) [11]: 12%
- Population Healthy Nuclei (%) [11]: 59%
- Population Hoechst High Intensity Objects (%) [11]: 13%
- Population Membrane Permeable-Phenotype (%) [11]: 26%
- Population Mitochondria Different-Phenotype (%) [11]: 96%
- Population Mitotic Cells (%) [11]: 20%
- Population Normal (%) [11]: 86%
- Population Pyknosed Nuclei (%) [11]: 27%
- Population Tubulin-Different-Phenotype (%) [11]: 96%
- Total Cell Count [11]: 101
- Population Apoptotic (%) [12]: 70%
- Population Fragmented Nuclei (%) [12]: 20%
- Population Healthy Nuclei (%) [12]: 53%
- Population Hoechst High Intensity Objects (%) [12]: 2%
- Population Membrane Permeable-Phenotype (%) [12]: 42%
- Population Mitochondria Different-Phenotype (%) [12]: 89%
- Population Mitotic Cells (%) [12]: 29%
- Population Normal (%) [12]: 97%
- Population Pyknosed Nuclei (%) [12]: 25%
- Population Tubulin-Different-Phenotype (%) [12]: 82%
- Total Cell Count [12]: 108
